Bioassay records: PubChem, Broad Institute
MLL AF4-AF9 inh = MLL-AF4/AF9 protein interaction inhibition | AlphaScreen, biotin-AF4 peptide binding to FLAG-AF9 | inhibition, % at 10 µM | 0.47% of 350,000 active;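 active = every replicate reaching a set inhibition limit, whatever the replicate mean, cut at about 25% in these data; inconclusive = mean inhibition reaches that limit but some replicates miss it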;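 also: 0% = plate neutral control median and 100% = total signal loss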
Target sequence (P42568 whole entry, looked up): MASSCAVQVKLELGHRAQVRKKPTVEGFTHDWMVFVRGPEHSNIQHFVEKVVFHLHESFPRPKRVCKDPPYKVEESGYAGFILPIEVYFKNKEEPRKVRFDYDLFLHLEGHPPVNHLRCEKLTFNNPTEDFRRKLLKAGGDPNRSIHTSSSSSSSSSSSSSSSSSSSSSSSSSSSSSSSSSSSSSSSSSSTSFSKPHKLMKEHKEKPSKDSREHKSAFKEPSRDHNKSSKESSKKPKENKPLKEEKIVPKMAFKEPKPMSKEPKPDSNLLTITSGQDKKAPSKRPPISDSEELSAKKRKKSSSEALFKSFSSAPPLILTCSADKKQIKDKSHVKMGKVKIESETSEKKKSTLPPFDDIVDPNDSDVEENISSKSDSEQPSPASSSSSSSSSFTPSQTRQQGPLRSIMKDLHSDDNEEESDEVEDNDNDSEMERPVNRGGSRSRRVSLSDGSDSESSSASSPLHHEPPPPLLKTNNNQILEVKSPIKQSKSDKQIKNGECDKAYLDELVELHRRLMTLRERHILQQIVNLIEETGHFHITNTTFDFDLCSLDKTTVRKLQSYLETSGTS
FN deposit inh = fibronectin deposition inhibition; AH1F fibroblasts, Alexa488-fibronectin deposition fluorescence, overnight; inhibition, % at 12.6 µM; 0.086% of 350,000 active;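 active = mean inhibition across replicates of 30% or more, regardless of how many single replicates reach that level; inconclusive = mean under 30% yet at least half of replicates reach 30%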;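 also: positive control wells lacked labelled fibronectin entirely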
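Assay system: AH1F fibroblasts assembling fluorescent fibronectin matrix; Amount: 10000 AH1F cells per well; Buffer or medium: DMEM, 2% serum; Probe or stimulus: Alexa488-fibronectin, 24 nM final in well; Doses: single compound dose, delivered by pin transfer; Incubation: 1 h adhesion, overnight exposure; Measured by: fluorescence 485/525 nm; Read-out: fibronectin deposition inhibition.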
Glyco luc inh = N-linked glycosylation inhibition. 0.23% of 360,000 active. D54 ERlucT glycosylation luciferase reporter, 24 h; percent of 100 nM tunicamycin response. reporter increase, % at 12.5 µM;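 active = mean luciferase reporter signal, scaled so untreated is 0 and the glycosylation-blocking control 100, at or above a set limit in every replicate; inconclusive = mean reaches the limit but not every replicate does; inactive = mean below the limit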;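 also: luciferase carries N-glycosylation sites so blocking glycosylation raises the light; 0% = median of neutral control wells and 100% = median of 100 nM tunicamycin wells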
RAD52 inh = inhibitors of human RAD52 DNA annealing; P43351; recombinant RAD52 DNA annealing, FRET fluorescence; inhibition, % at 18.7 µM; 0.46% of 360,000 active;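 active = every replicate showing at least 50% inhibition; inconclusive = mean inhibition at least 50% but not in every replicate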
RAD54 branch = RAD54 (human) branch migration inhibition. Q92698. RAD54 Holliday junction branch migration, FAM/BHQ fluorescence. inhibition, % at 10.4 µM. 0.14% of 360,000 active. AID 602329;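 active = mean normalized replicate activity at least 40 and at least half of replicates scoring 40 or more; inconclusive = only one of the two criteria met; inactive = mean below 40 and under half of replicates reaching 40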;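 also: 0% = median of neutral control wells and 100% = median of positive control wells; inhibitors cause a drop in the FAM fluorescence signal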
RAD52 DNA ctr = DNA binding artifact in RAD52 counter-screen | Salmon sperm DNA/acridine orange FP displacement | 8% of 1,000 active | AID 652128 | AC50, µM | shares compounds with RAD52 inh;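 active = fitted half-maximal concentration for signal loss at or below twice the highest dose tested, in every separate run, actives reach about 64 µM in these data; inconclusive = runs disagree, or flat partial signal loss, or poor fit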
Numbers without * were called inactive; i = inactive; ? = inconclusive; / = no result given. A selection: hits, their analogues and other compounds. The true share with any hit is near 0.92%.

SMILES | MLL AF4-AF9 inh | FN deposit inh | Glyco luc inh | RAD52 inh | RAD54 branch | RAD52 DNA ctr
Nc1ccc2nc(CCCO)[nH]c2c1 | 12.7 | -0.1 | 4.0 | 93.2* | 35.8 | i
c1ccc(CNc2nc(-c3cccnc3)nc3ccccc23)cc1 | 2.0 | 4.9 | 2.3 | -22.3 | -2.4 | /
CO[C@H]1CN(C)C(=O)c2cc(NC(=O)NC3CCCC3)ccc2OC[C@H](C)N(CC2CC2)C[C@H]1C | / | -2.9 | / | / | / | /
CCOc1cc(/C=C/c2cccc[n+]2C)ccc1O | -14.0 | -1.9 | -1.0 | 72.2* | 10.6 | i
CCCCCC[N+](C)(C)CC/C=C1/c2ccccc2Sc2ccc(Cl)cc21 | 21.6 | 11.6 | 1.1 | 63.0* | / | i
C[C@H]1CN([C@@H](C)CO)C(=O)c2c(c3ccccc3n2C)-c2ccccc2CO[C@H]1CN(C)Cc1ccc(Cl)c(Cl)c1 | 0.9 | 0.1 | / | 1.0 | / | /
COc1ccc([N+](=O)[O-])cc1Nc1c2ccccc2nc2ccccc12 | 3.5 | 16.2 | 24.8 | -6.7 | 7.4 | /
COc1ccc(C[C@@H]2OC3(C=CC(=O)C=C3)O[C@H]2Cc2ccc(OC)cc2)cc1 | / | / | -19.5 | / | / | /
CCOC(=O)c1c(NC(=O)c2ccccc2N(C)S(=O)(=O)c2ccccc2)sc2c1CCCC2 | 1.2 | -2.2 | 7.0 | -1.3 | -1.3 | /
COc1ccc(-c2c(-c3ccccc3)c(C(=O)C(=O)NCCCN(C)C)n3ccc4cc(OC)c(OC)cc4c23)cc1OC | 38.1* | 9.9 | -7.7 | 94.1* | 81.3* | i
O=C(CN1CCCCC1)Nc1ccc(N2CCCCCC2)cc1 | 31.0* | -3.0 | -5.0 | 61.7* | / | i
Clc1ccc(Nc2ncnc3ccc(Br)cc23)cc1 | / | / | -14.3 | / | -12.2 | /
C[C@@H]1CN([C@H](C)CO)S(=O)(=O)c2ccc(C#CC3CC3)cc2O[C@@H]1CN(C)Cc1cccnc1 | 11.8 | / | / | 5.9 | -2.7 | /
CC(C)NC(=O)Nc1ccc2c(c1)C(=O)N([C@@H](C)CO)C[C@@H](C)[C@H](CN(C)Cc1ccc(C(F)(F)F)cc1)OCCCC[C@H](C)O2 | 4.9 | 3.2 | / | 5.5 | -3.6 | /
CO[C@H]1CN(C)C(=O)c2ccc(NS(C)(=O)=O)cc2OC[C@H](C)N(C(=O)c2ccc3c(c2)OCO3)C[C@H]1C | / | -0.5 | / | / | -1.5 | /
CCOC(=O)c1c(NC(=O)C(NCCN(C)C)c2ccccc2)sc2c1CCCC2 (centres undefined) | 28.8* | 2.0 | 4.7 | 63.5* | 16.3 | i
COc1cc(OC)c2c(-c3ccccc3)cc(=O)oc2c1C(CCN1CCN(c2ccccc2)CC1)c1ccc(N(C)C)cc1 (centres undefined) | 18.4 | -3.8 | -2.7 | -18.4 | 0.3 | /
CCN1CCN(c2ccc(N=Cc3ccc(O)cc3O)cc2)CC1 | 13.6 | -0.7 | -1.4 | 91.1* | / | i
COc1ccc(NC(=S)NC23CN4CN(CN(C4)C2)C3)c(OC)c1 | 19.4 | 5.5 | -0.3 | 86.4* | / | i
CCOC(=O)c1c(CSc2ccc(CC)cc2)oc2ccc(O)c(CN(C)C)c12 | 22.6 | 4.7 | 6.4 | 57.8* | 29.6 | i
CC(=O)Nc1cccc2c1O[C@H](CN(C)C(=O)OC(C)(C)C)[C@@H](C)CN(C)C2=O | / | -4.1 | / | / | / | /
Cc1cc2cc(CNC(=O)c3cccc([N+](=O)[O-])c3)ccc2n1C | -7.3 | 1.8 | 0.1 | 53.8* | 5.6 | i
CN1CCN(c2ccc(NC(=O)COc3cccc4ccccc34)cc2)CC1 | 7.3 | 1.6 | -2.7 | -7.3 | 0.4 | /
C[C@H](CO)N1C[C@H](C)[C@H](CN(C)Cc2ccc(C(=O)Nc3ccccc3N)cc2)Oc2c(NS(=O)(=O)c3cn(C)cn3)cccc2C1=O | 6.9 | -7.8 | / | -0.9 | / | /
NC1=C(Cl)C(=O)c2ccccc2C1=O | 2.4 | -2.2 | -14.0 | -68.8 | / | /
SMILES | MLL AF4-AF9 inh | FN deposit inh | Glyco luc inh | RAD52 inh | RAD54 branch | RAD52 DNA ctr
CN1CCN(c2cc(-c3cc(O)c4ncccc4c3)ccn2)CC1 | 83.9* | 13.9 | -11.0 | 106.9* | 26.0 | i
CC(=O)c1cccc(Nc2cc(C)nc3c(C)cccc23)c1 | 0.0 | 1.1 | 17.5 | 50.3* | / | i
CCCCCCCCCCOC(=O)Cn1c(COc2cccc(C)c2)[n+](C)c2ccccc21 | 13.2 | -6.3 | 11.6 | 79.5* | 52.1* | ?
O=c1ccn([C@@H]2O[C@H](CNCc3cccc4c3sc3ccccc34)[C@@H](O)[C@H]2O)c(=O)[nH]1 | 2.1 | -7.9 | 2.2 | 62.1* | 8.1 | i
NC(COCc1ccccc1)c1csc(Nc2ccc(C(=O)c3ccccc3)cc2)n1 (centres undefined) | 2.2 | -1.4 | -1.4 | 58.1* | 3.7 | i
COc1ccc(N=C2S/C(=C\c3ccc(N4CCOCC4)o3)C(=O)N2CCc2c[nH]c3ccccc23)cc1 | / | / | -3.7 | / | -1.1 | /
CC(=O)N1CCc2c(sc(NC(=O)C3CC3)c2-c2nc3ccccc3s2)C1 | -1.1 | -5.5 | 0.7 | -31.3 | 2.2 | /
COc1cc2c(cc1OC)CN(c1nc(CN3CCCC3)nc3sc(C)c(C)c13)CC2 | 17.2 | -13.7 | -3.3 | 65.3* | / | i
C/C=C/c1cnc2c(c1)C(=O)N([C@@H](C)CO)C[C@H](C)[C@H](CN(C)C(=O)NC1CCCCC1)O2 | -4.8 | 1.1 | / | -4.9 | -2.8 | /
COc1cccc(S(=O)(=O)N2CC3(CCN(C)CC3)c3c([nH]c4cc(OC)ccc34)[C@@H]2CO)c1 | 11.8 | / | / | 5.9 | / | /
COc1ccc(C(CCN2CCOCC2)c2c(OC)cc(OC)c3c(-c4ccccc4)cc(=O)oc23)cc1 (centres undefined) | 7.5 | / | -8.4 | 50.6* | 2.9 | i
NC(N)=N/N=C(\N=Nc1ccccc1)c1ccc(Cl)cc1 | 34.7* | 10.1 | 2.2 | 74.1* | / | i
COc1ccc(-c2ccc3c(c2)[C@H]2[C@H](CCN2S(=O)(=O)c2ccc(OC)cc2)[C@@H](CO)N3)cc1 | / | 14.2 | / | / | -11.1 | /
CN(C)CCOc1ccc2c(c1)C(=O)C(=Cc1ncc([N+](=O)[O-])n1C)C2 | 0.6 | 6.1 | -18.6 | 88.1* | 61.5* | i
COCCCNC(=O)/C=C1\Sc2ccccc2N(Cc2ccccc2F)C1=O | -39.8 | 7.9 | -1.6 | -10.1 | 6.8 | /
COc1ccc(C(C)=O)cc1COc1cccnc1[N+](=O)[O-] | 1.9 | 13.1 | 22.5 | -1.3 | -2.5 | /
COc1ccc2c3c(n(C)c2c1)[C@H](CO)N(Cc1ccncc1)CC31CCN(C(=O)C2CC2)CC1 | 0.1 | / | / | / | / | /
CCN(CC)CCNc1ccc(C)c2sc3ccc(O)cc3c(=O)c12 | 50.3* | 2.3 | 54.1* | 75.7* | / | 10.1µM*
CCCCCCCCCCOC(=O)Cn1c(COc2ccccc2)[n+](C)c2ccccc21 | ? | 4.5 | 8.4 | 70.1* | ? | i
CN(C)CC(=O)N1CCCCN2[C@H](CO)[C@@H](c3ccc(/C=C/c4ccccc4)cc3)[C@@H]2C1 | -5.6 | / | / | 44.0 | 5.4 | /
C[C@@H]1CCCCO[C@H](CN(C)Cc2ccccc2)[C@H](C)CN([C@H](C)CO)C(=O)c2cc(NS(=O)(=O)c3ccc(F)cc3)ccc2O1 | 10.5 | -17.2 | / | 44.3 | -2.7 | /
Cc1cc(N2CCC(N(C)C3CCCC3)CC2)nc2cc(O)ccc12 | 1.4 | -4.3 | -1.7 | 103.0* | 44.9 | i
C[C@@H]1CN([C@H](C)CO)S(=O)(=O)c2ccc(C#CC(C)(C)O)cc2O[C@H]1CN(C)C(=O)CC1CC1 | -2.6 | -5.7 | / | 7.2 | -0.6 | /
C[C@H](CO)N1C[C@H](C)[C@@H](CN(C)Cc2ccc(C(=O)Nc3ccccc3N)cc2)Oc2ccc(NS(=O)(=O)c3cn(C)cn3)cc2CC1=O | 0.8 | -14.6 | / | 7.1 | / | /
COc1ccc(C2C(C#N)=C(N)Oc3cc(O)ccc32)cc1OC (centres undefined) | / | / | 2.6 | / | 8.1 | /
